CHO parental Ca: counter-screen: ATP calcium response change in parental CHO cells; parental CHO-K1, ATP-induced calcium, Fluo-8 fluorescence; inhibition, % at 5.6 µM; hit rate 0.63% among 330,000;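 active = inhibition above that plate's mean sample inhibition plus 3 SD, cut at about 26% in these data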
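Material: Parental CHO cells | Reagent: ATP | Compound dosing: Single nominal dose of 5.6 µM per compound | Detection: Intracellular calcium via Fluo-8 no-wash fluorescent dye | Read-out: % inhibition of ATP-induced calcium mobilization | Benchmarks: Low control ATP plus DMSO, high control DMSO only | Replicates: Singlicate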
TRPML3 ag: agonists of human TRPML3 channel; HEK293 TRPML3-YFP, Fluo-8 calcium fluorescence; 100% = the carbachol control signal; activation, % at 3 µM; hit rate 0.29% among 220,000;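 active = activation above its plate's cutoff, the mean activation of the plate's test wells plus 3 SD, cut at about 12% in these data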
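system = HEK293 cells stably carrying human TRPML3-YFP | doses = one concentration, 3 µM nominal, 0.3% DMSO | timing = dye loading 1 h 37 °C then 30 min ambient, 125 s read | detection = Fluo-8 calcium dye fluorescence, ex 470-495, em 515-575 nm | benchmarks = high control carbachol 87 µM, low control DMSO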
OX1R antag-1: antagonists of human orexin 1 receptor (OX1R); O43613; OX1R-expressing cells, FRET antagonist read-out; inhibition, % at 6.6 µM; hit rate 1.8% among 330,000; in the data active = inhibition mostly above about 38%, no sharp cut-off; inactive = mostly below about 40%
Target sequence (O43613 whole entry, looked up): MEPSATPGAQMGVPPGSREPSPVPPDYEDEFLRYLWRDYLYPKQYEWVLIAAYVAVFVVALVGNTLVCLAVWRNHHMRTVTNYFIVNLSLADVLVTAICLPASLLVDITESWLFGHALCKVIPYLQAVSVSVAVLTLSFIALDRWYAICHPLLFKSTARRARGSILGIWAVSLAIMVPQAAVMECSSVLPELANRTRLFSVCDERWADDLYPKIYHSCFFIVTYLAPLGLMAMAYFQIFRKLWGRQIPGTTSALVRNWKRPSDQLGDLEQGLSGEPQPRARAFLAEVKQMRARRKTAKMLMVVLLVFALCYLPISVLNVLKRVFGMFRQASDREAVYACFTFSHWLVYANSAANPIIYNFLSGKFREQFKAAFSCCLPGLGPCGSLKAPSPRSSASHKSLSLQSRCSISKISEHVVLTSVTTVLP
GPR7 antag: human neuropeptides B/W receptor 1 antagonism | P48145 | GPR7-expressing cells, fluorescence antagonist assay | inhibition, % at 4.4 µM | hit rate 1.1% among 290,000 | AID 1861; in the data active = inhibition above about 16%, passing the limit was not always enough;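 also: cells stimulated with the agonist NPW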
Target sequence (P48145 whole entry, looked up): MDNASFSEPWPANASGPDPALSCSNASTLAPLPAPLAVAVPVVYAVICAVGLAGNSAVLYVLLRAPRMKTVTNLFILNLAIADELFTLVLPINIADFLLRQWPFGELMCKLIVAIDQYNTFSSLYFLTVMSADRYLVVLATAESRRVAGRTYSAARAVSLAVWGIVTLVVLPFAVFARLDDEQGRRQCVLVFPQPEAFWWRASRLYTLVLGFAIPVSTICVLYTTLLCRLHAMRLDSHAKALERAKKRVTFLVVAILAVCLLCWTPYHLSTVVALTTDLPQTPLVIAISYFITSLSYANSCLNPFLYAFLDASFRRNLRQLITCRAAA
TRPN1 ag: zebrafish TRPN1 (NompC) channel agonism | hit rate 0.18% among 220,000 | activation, % at 3 µM | HEK293 zebrafish TRPN1-YFP, Fluo-8 calcium fluorescence; 100% = response to 87 µM carbachol;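 active = activation above its plate's cutoff, the mean activation of test wells on that plate plus 3 SD, cut at about 19% in these data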
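Material: zebrafish TRPN1-YFP in HEK293 cells; Doses: single test compound dose, 3 µM nominal, 0.3% DMSO; Timing: dye loading 1 h at 37 °C, then 30 min room temperature; Technique: intracellular calcium fluorescence with Fluo-8; Benchmarks: high carbachol 87 µM, low DMSO alone.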
OX1R antag-2: blocks the human orexin 1 receptor; O43613; CHO/OX1R cells, Fluo-8 calcium fluorescence, orexin A; inhibition, % at 5 µM; hit rate 0.43% among 330,000; AID 434989;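 active = inhibition above its plate's threshold, mean inhibition of all tested compounds on the plate plus 3 SD, cut at about 37% in these data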
Of the large screens only hits and unclear results are named; the others gave an inactive call. In the library only some 3.2% were active in any assay of this set; here they are far more common.

CC1(c2nnc(-c3cccc(Cl)c3)o2)CC(c2cccnc2)=NO1 (centres undefined)	none (no result: TRPML3 ag, GPR7 antag, TRPN1 ag)
O=C(CN1CCOCC1)Nc1c(C(=O)C2CC2)oc2ccccc12	none
CCC1(CC)N([O-])C(C)=C(c2ccccc2)[N+]1=O	none
CCOC(=O)c1cnc(/N=C/N(C)C)s1	none
CC(Oc1ccc(Br)cc1)C(=O)Nc1nc(-c2ccccn2)cs1 (centres undefined)	CHO parental Ca 35 (no result: TRPML3 ag, TRPN1 ag)
COc1ccc(N2CCN(c3oc(COc4ccccc4Cl)nc3C#N)CC2)cc1	none
OCCN(CCO)c1ccc(C(c2ccccc2Cl)c2ccc(N(CCO)CCO)cc2Cl)c(Cl)c1	CHO parental Ca 47
CCCCn1c(N)c(N(Cc2ccccc2OC)C(=O)c2ccc([N+](=O)[O-])s2)c(=O)[nH]c1=O	OX1R antag-1 50 (no result: TRPML3 ag, GPR7 antag, TRPN1 ag)
O=C(NC(=S)Nc1cccc([N+](=O)[O-])c1)C1CCCC1	GPR7 antag 20 (no result: TRPML3 ag, TRPN1 ag)
CCCCNc1c(-c2ccc(SC(C)CC)c(OC)c2)nc2ccc(C)cn12 (centres undefined)	CHO parental Ca 44, OX1R antag-1 68 (no result: TRPML3 ag, GPR7 antag, TRPN1 ag)
CSC1=C(C#N)C(c2ccccc2Cl)C(C(=O)c2cccs2)C(O)(C(F)(F)F)N1 (centres undefined)	OX1R antag-1 62
NC(=O)c1nnn(-c2ccc([N+](=O)[O-])cc2)c1-c1ccccc1	OX1R antag-1 44
CCc1ccc(-c2ccc(C(=O)O)c(C)n2)cc1	none
COc1ccc2nc(NC(=O)Nc3cccc4ccccc34)sc2c1	OX1R antag-1 42
COc1ccc2cc(Br)ccc2c1CC(=O)NC(C)(C)C	CHO parental Ca 54
Cc1nc(SCc2nc3cc(Cl)c(F)cc3[nH]2)c2oc3ccccc3c2n1	OX1R antag-1 53 (no result: TRPML3 ag, GPR7 antag, TRPN1 ag)
CC1(C)OC(=O)N(c2ccccc2)C12C=Cc1cc(Br)ccc1O2 (centres undefined)	CHO parental Ca 36
[O-][N+]1=c2ccc(Nc3ccccc3)cc2=NC12CCCCC2	OX1R antag-1 47
O=C(Cc1c(Cl)cccc1Cl)Nc1ccc(S(=O)(=O)Nc2ncccn2)cc1	none (no result: TRPML3 ag, TRPN1 ag)
CCOCCCn1c(=N)c(C(=O)NCc2ccc3c(c2)OCO3)cc2c(=O)n3cccc(C)c3nc21	OX1R antag-1 42
CC(C)N(C(C)C)S(=O)(=O)c1ccc(NC(=O)c2cnccn2)cc1	none (no result: TRPML3 ag, TRPN1 ag)
O=C(NNC(=O)c1cc2cc3ccccc3nc2s1)c1ccc(F)cc1	none
COc1ccc(OC)c(C2c3[nH]c4ccccc4c3C[C@H]3C(=O)N(CCCOC(C)C)CC(=O)N23)c1 (some centres undefined)	none (no result: TRPML3 ag, TRPN1 ag)
CCC(C)Sc1cccc(-c2nc3ccc(C)cn3c2NCc2ccccc2)c1 (centres undefined)	CHO parental Ca 49, OX1R antag-2 61 (no result: TRPML3 ag, GPR7 antag, TRPN1 ag)
O=C(N/N=C/c1cc([N+](=O)[O-])ccc1O)c1cccc2cc[nH]c12	CHO parental Ca 57, OX1R antag-2 49
CC1CCCCC1NC(=O)CCn1ccc2cc(S(=O)(=O)N3CCCC3)ccc21 (centres undefined)	none (no result: TRPML3 ag, TRPN1 ag)
CCNC(=O)Cc1c(OC)ccc2cc(Br)ccc12	none
Cc1ccc(Cn2ccc(O)c(Cc3ccccc3)c2=O)cc1	none
CCCCC(CC)C(=O)Oc1ccc(O)c(C(C)(C)C)c1 (centres undefined)	GPR7 antag 30
O=C(NCc1ccco1)C1CCN(C(=O)c2cc3sccc3n2Cc2ccc(Cl)cc2)CC1	CHO parental Ca 37, OX1R antag-2 69
COc1ccc(-c2cc(C(=O)Nc3c(Cl)cc(Cl)cc3Cl)c3ccccc3n2)cc1OC	none
CCc1cc[n+](-c2nc3ccccc3nc2C(=C=[N-])C#N)cc1	OX1R antag-1 74
CS(=O)(=O)c1ccc2nc(NC(=O)Cc3ccccc3)sc2c1	none
COCC(C)n1c(SCc2nc(N)nc(Nc3ccccc3C)n2)nc2ccccc2c1=O (centres undefined)	none
O=c1c2cc([N+](=O)[O-])ccc2nc2n1CCCC2	OX1R antag-1 68.8 (no result: TRPML3 ag, TRPN1 ag)
COc1cccc(OC)c1NC(=O)CN1CCN(C)CC1	none (no result: TRPML3 ag, TRPN1 ag)
O=[N+]([O-])c1ccc(-n2nnnc2-c2ccccc2)cc1	OX1R antag-1 54
O=[N+]([O-])c1ccc(-n2nnnc2-c2ccccc2)c([N+](=O)[O-])c1	none
CN1/C(=C\P(=O)(N(C)C)N(C)C)C(C)(C)c2ccccc21	CHO parental Ca 45, OX1R antag-2 77
S=c1sc2c(Cl)ncnc2n1-c1ccccc1	GPR7 antag 75 (no result: CHO parental Ca, OX1R antag-1, OX1R antag-2)
C#CCOc1ccc(C2C(C#N)=C(N)Oc3cc(O)ccc32)cc1 (centres undefined)	none (no result: TRPML3 ag, TRPN1 ag)
COc1ccccc1C(=O)NCCn1cc(SCC(=O)Nc2cc(C)on2)c2ccccc21	OX1R antag-1 42
O=C(c1ccc2c(c1)OCO2)N1CCC(Cc2ccccc2)CC1	GPR7 antag 18.8
CC1Sc2ccc(S(=O)(=O)N3CCC(C(=O)NCc4ccc(Cl)cc4)CC3)cc2NC1=O (centres undefined)	none (no result: TRPML3 ag, TRPN1 ag)
CC1Sc2ccc(S(=O)(=O)N3CCC(C(=O)Nc4cccc(Cl)c4)CC3)cc2NC1=O (centres undefined)	CHO parental Ca 58 (no result: TRPML3 ag, TRPN1 ag)
COc1ccccc1-n1c(C)c2c(OC)cccc(=O)c2c1C	none
CS(=O)(=O)Cc1cccc(C(=O)NN(c2ccccc2)c2ccccc2)c1	none (no result: TRPML3 ag, TRPN1 ag)
O=C(N/N=C/c1ccc(Cl)cc1Cl)c1ccc2nc[nH]c2c1	OX1R antag-1 35 (no result: TRPML3 ag, TRPN1 ag)
O=C(N/N=C/c1cccc([N+](=O)[O-])c1)c1ccccc1-n1cccc1	none
C/C=C(/C)C(=O)OC1c2c(ccc3ccc(=O)oc23)OC(C)(C)C1OC(=O)/C(C)=C\C (centres undefined)	CHO parental Ca 75, OX1R antag-1 44
COC(=O)C(=Cc1ccc(-c2ccsc2C(=O)OC)o1)C(=O)OC	OX1R antag-1 50
Cc1csc(=O)n1CC(=O)OCC(=O)NNC(=O)c1ccc(Cl)cc1	none (no result: TRPML3 ag, GPR7 antag, TRPN1 ag)
Cc1cc2cc(OCC(=O)O)ccc2n1C	OX1R antag-1 59
COc1ccccc1-c1c(C(F)(F)F)oc2cc(OCC(=O)Nc3cc(C)ccc3C)ccc2c1=O	none
CC(=O)Nc1ccc(N2N=C(C)C(N=Nc3ccccc3)C2=O)cc1 (centres undefined)	none
O=C1c2cccc3c(Cl)ccc(c23)C(=O)N1O	OX1R antag-1 52, OX1R antag-2 53
CC1N(C(=O)N2CCOCC2)CCN1S(=O)(=O)c1cccc(C(F)(F)F)c1 (centres undefined)	none (no result: TRPML3 ag, TRPN1 ag)
COc1ccc(-n2cc(-c3ccccc3)[n+]3c2CCCCC3)cc1	none
CC(C)=CCN1CCNC(=O)C1CC(=O)NCc1nc(C)c(C)s1 (centres undefined)	none
O=C1c2ccccc2C(=O)c2c1ncn2-c1ccccc1	OX1R antag-1 64
CCN(CC)S(=O)(=O)c1ccc2oc(SCc3ccc(F)cc3)nc2c1	CHO parental Ca 40
CCc1cccc2c1NC(=O)C21OCCO1	none (no result: TRPML3 ag, TRPN1 ag)
CN(Cc1ccc(C(F)(F)F)cc1)C(=O)C1CCC(=O)N(C2CC2)C1 (centres undefined)	none (no result: CHO parental Ca, TRPML3 ag, OX1R antag-1, TRPN1 ag, OX1R antag-2)
O=c1c2ccccc2ncn1-c1ccccc1C(F)(F)F	none

Compound activity: PubChem, The Scripps Research Institute Molecular Screening Center
